# Screening data: PubChem, SRMLSC
# RAM inhibit: inhibitors of the yeast RAM network. S. cerevisiae dse1pr::URA3 reporter, 5-FOA growth OD615, 2 d; analog-sensitive cbk1-as2 kinase mutant strain. inhibition, % at 50 µM. 1.8% of 190,000 active;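 active = inhibition above a set limit, 3 SD over mean compound inhibition, cut at about 8.4% in these data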;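 also: 0% = DMSO-only wells with no growth and 100% = 10 µM 1-NA-PP1 full growth; inhibition rescues growth on 5-FOA so higher OD means more RAM inhibition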
# Yeast life ext: yeast lifespan extension; S. cerevisiae growth with nicotinamide, OD615; deaD strain in restrictive glucose medium; inhibition of the nicotinamide effect, % at 10 µM; 0.68% of 130,000 active; AID 775;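 active = inhibition above a set limit, placed 3 SD over the median of all compounds, cut at about 26% in these data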;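 also: 0% = nicotinamide-treated wells and 100% = cells grown without nicotinamide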
#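 Buffer or medium: CSMM-D glucose medium, restrictive; test system: modified budding yeast, DeaD strain; compound: single dose 10 µM compound, 0.25% DMSO; schedule: culture preincubation 4 h, compound exposure 48 h, both 30 °C; detection: optical density (absorbance) at 615 nm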
# BB579 growth dn: chemicals that inhibit yeast BB579 growth in restrictive medium (lifespan-shortening candidates). S. cerevisiae BB579 growth, OD615, 48 h. inhibition, % at 10 µM. 0.51% of 140,000 active;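 active = inhibition above a set limit, 3 SD over the mean compound inhibition, cut at about 44% in these data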
#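 Material: Saccharomyces cerevisiae DeaD strain BB579, replicative lifespan model yeast; buffer or medium: CSMM-D restrictive synthetic medium containing dextrose (glucose); compound: 10 µM single dose, DMSO 0.25%; timing: 48 h compound exposure at 30 °C after 4 h preincubation; signal: turbidity as optical density at 615 nm; benchmarks: positive control amphotericin B 10 µg/mL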
# WT yeast gro inh: growth inhibition of WT yeast, mitochondrial fusion screen. 2.1% of 190,000 active. inhibition, % at 10 µM. mitochondrial fusion phenotypic screen, WT strain; in the data active = inhibition above about 58%; tested in S. cerevisiae
# RAM efflux-def: restores 5-FOA growth of efflux-deficient yeast; shares compounds with RAM inhibit; S. cerevisiae efflux-deficient reporter strain, 5-FOA growth OD615, 2 days; max inhibition, %; 1,200 tested, under 10 active; call rule not given here;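 also: plate controls were vehicle for no effect and reference inhibitor for full effect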
# An asterisk follows results filed as active; nt = no result given. Rows were chosen to be rich in hits. Some 4.3% of all compounds tested hit in one or more screens of this group.
SMILES,RAM inhibit,Yeast life ext,BB579 growth dn,WT yeast gro inh,RAM efflux-def
O=C(/C=C/c1ccc(-c2ccccc2[N+](=O)[O-])o1)c1ccccc1,16*,-6,-33,41,4
CCOC(=O)Cc1csc(NC(=O)NC2(C(F)(F)F)Oc3ccccc3O2)n1,14*,-2,-29,7,1
CCOC(=O)C1(CC2CCCCO2)CCN(S(=O)(=O)c2cccc(F)c2)CC1 (centres undefined),1,nt,nt,19,nt
Cc1cccc(Nc2nnc(SCC3CCCCO3)s2)c1 (centres undefined),14*,-5,-11,22,2
O=C(Nc1cccc2ccccc12)OCc1cncs1,3,nt,nt,0,nt
O=C1Nc2ccccc2/C1=N\N=C\C1=C(N2CCOCC2)C(=C\c2ccccc2)/CC1,13*,-8,-48,61*,5
O=C(COc1cccnc1[N+](=O)[O-])NCc1cccs1,1,nt,nt,-8,nt
CCOC(=O)c1c(-c2ccc(OC)cc2)csc1NC(=O)CSc1ccccc1,15*,-2,-26,-45,3
CCOc1ccc(NC(=S)N(CC)Cc2ccccc2)cc1,0,nt,nt,8,nt
COc1cccc(CSc2nc3sc(C)c(C)c3c(=O)n2Cc2ccco2)c1,16*,2,-27,-7,5
Cc1ccc(C#N)c(SCC(=O)Nc2nccs2)n1,5,nt,nt,25,nt
O=C(/C=C/c1ccc(N2CCCCC2)c([N+](=O)[O-])c1)c1ccc(S(=O)(=O)N2CCCC2)cc1,12*,3,-44,21,6
Cc1ccc2c(c1)c(N=Nc1cccc(C(=O)O)c1)c(O)n2C,3,nt,nt,-9,nt
O=C(CCCn1c(=S)[nH]c2ccc(Br)cc2c1=O)N1CCN(c2ccccn2)CC1,0,-14,-53,4,nt
Cc1cc(OCc2nnc(SCC(=O)OC3CCCCC3)o2)ccc1Cl,12*,7,-40,9,2
CCOC1(c2ccccc2)OC(=O)c2ccccc21 (centres undefined),1,-1,-25,-8,nt
CC(C)C(=O)NC(=S)N(Cc1ccccc1)Cc1ccccc1,1,5,-7,33,nt
Cc1ccc(-c2ccc(C(=O)Nc3ccccc3)o2)c2ccccc12,5,0,1,27,nt
Cc1cc(Oc2ccc(Cl)cc2)nc(-c2ccccc2O)n1,14*,-11,-41,16,2
CC[n+]1ccc(/C=C2\Sc3ccccc3N2CCCS(=O)(=O)[O-])c2ccccc21,0,nt,nt,9,nt
CC12CCC(C/C1=N/NC(=O)Nc1ccccc1)C2(C)C (centres undefined),1,nt,nt,-3,nt
COc1cc(-c2nc(-c3cccc(C(F)(F)F)c3)no2)cc(OC)c1OC,12*,-1,-48,22,1
Cc1cc2ccccn2c1C(=O)c1cc([N+](=O)[O-])cc([N+](=O)[O-])c1,3,nt,nt,41,nt
CCOC(=O)c1c(-c2ccccc2)csc1NC(=O)CSc1ccccc1,13*,3,-37,-8,4
CCN(CC)S(=O)(=O)c1ccc(N2CCN(c3cccc(OC)c3)CC2)c([N+](=O)[O-])c1,13*,12,-28,-17,5
SMILES,RAM inhibit,Yeast life ext,BB579 growth dn,WT yeast gro inh,RAM efflux-def
COc1cccc(-c2ccc(C#N)c(OC(=O)c3ccc(Cl)cc3)n2)c1,0,-1,-33,-6,nt
Cc1ccc(O)c(-c2cc(-c3cccc(Br)c3)n[nH]2)c1,12*,nt,nt,93,3
COc1ccc(C(=O)/C=C/c2ccc(OC)c(COc3ccccc3F)c2)cc1,19*,-2,-38,5,5
CCOC(=O)C1CCCN(C(=O)c2cnn3c(C(F)F)cc(-c4ccc(C)cc4)nc23)C1 (centres undefined),3,-13,-6,14,nt
O=C(Nc1cc(Cl)ccc1Oc1ccccc1)c1ccccc1F,1,-5,-21,58,nt
O=C(c1cccs1)N(CC1CCCO1)c1nc(-c2ccccc2)cs1 (centres undefined),16*,-9,-32,38,2
C=CCn1c(=O)c(C(=O)Nc2ccccc2C(=O)OCC)c(O)c2ccccc21,14*,12,-54,-2,2
CC(C)=CCc1c2c(c3occ(-c4ccc(O)cc4)c(=O)c3c1O)C=CC(C)(C)O2,17*,nt,nt,54,4
O=[N+]([O-])c1ccc(C2Nc3cccc4cccc(c34)N2)cc1,12*,0,-33,17,3
COc1cccc2sc(Nc3nnc(-c4ccc(F)cc4)o3)nc12,0,3,-27,2,nt
O=C(Oc1ccc2ccc(=O)oc2c1)N1CCOCC1,0,-8,-34,8,nt
Nc1nc(CCOc2ccc(F)cc2)cs1,4,nt,nt,0,nt
